# An excerpt weighted towards active compounds, which were near 12% of everything screened.
# Lmaj promast – Leishmania major promastigote growth inhibition, primary screen; Leishmania major promastigotes, resazurin fluorescence viability; inhibition, % at 10 µM; 9% of 200,000 active; in the data active means inhibition above about 50%;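 further: promastigotes grown with compound for 44 hours at 28 °C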
# CHOP inhibitor – inhibitors of CHOP promoter induction, primary screen, cell-based, unfolded protein response, luciferase reporter. 3.8% of 220,000 active. inhibition, % at 10 µM. CHO-K1 CHOP-promoter luciferase, tunicamycin-induced, 15-18 h;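 active means compounds that reduced the stress-induced luciferase reporter signal by more than about 70% of percent inhibition, limit read from the data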;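 further: 0% = tunicamycin plus vehicle and 100% = wells without tunicamycin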
# MT stabilize HCS – microtubule stabilizers in HeLa cells, primary screen, imaging, high-content imaging; HeLa tubulin immunostaining HCS, 24 h; share of cells brighter than vehicle mean+2SD; AID 2205, 2009; 0.83% of 200,000 active; % tubulin-high responders, % at 10 µM;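 active means plate Z-score above 3 for both tubulin-high and condensed-nucleus cell shares, with cell loss under 80%, at 10 µM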;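 further: anti alpha tubulin signal scored within the nucleus-defined area of each cell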
# Autophagy mod – autophagy modulators in MEF cells, primary screen, imaging, high-content, MEF GFP-LC3; calls only at 10 µM (by protocol); MEF GFP-LC3 puncta imaging; test concentration mostly 10 µM; 0.98% of 190,000 active;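 active means percentage of spot-positive cells more than 3 SD above its plate mean, without a fluorescence outlier flag or 80% toxicity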;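 further: spot-positive cell cutoff set from DMSO-treated cells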
# b-catenin transl – modulators of beta-catenin nuclear translocation, primary screen, imaging, HeLa cells, immunofluorescence, high-content; nuclear translocation activity, % at 5 µM; 0.3% of 190,000 active; AID 1665, 2009;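 active means nuclear translocation activity above 50% at 5 µM, with a well cell count of 50 or more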;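 further: per-cell ratio of nuclear to cytoplasmic median beta-catenin stain intensity; plate controls were DMSO negative control for no effect and GSK-3 inhibitor IX positive control for full effect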
#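 assay system = human HeLa cells, endogenous beta-catenin | times = compound treatment 24 h, 37°C, 5% CO2 | detection = Anti-beta-catenin immunofluorescence on PFA-fixed, Triton-permeabilized cells, DAPI nuclei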
# Dynein transport – inhibitors of GR-EGFP nuclear translocation, primary screen, dynein cargo transport inhibitor project, imaging, high-content, 3617.4 mouse cells; z-score, hits read low; test concentration mostly 20 µM; stimulated with dexamethasone, 1 µM; active compounds read low; 0.47% of 220,000 active;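 active means plate z-score of nuclear minus cytoplasmic receptor signal below a set negative limit, without overly bright fluorescence or cell loss, cut at about -3.5 in these data, passing the limit was not always enough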;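 further: z-score of nuclear minus cytoplasmic ring GR-EGFP intensity difference per well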
#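 Schedule: 48 h induction, then 1 h compound, then 30 min agonist, 37 °C. Buffer or medium: tetracycline-free induction medium containing charcoal-stripped FBS. Reagent: 1.0 µM final dexamethasone stimulus. Evaluation: nuclear versus cytoplasmic GR-EGFP signal, averaged per well. Signal: high-content fluorescence imaging after fixation.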
# Active calls of the source: *; i = inactive; · = no result given; + = active, no number.
SMILES,Lmaj promast,CHOP inhibitor,MT stabilize HCS,Autophagy mod,b-catenin transl,Dynein transport
CN1CCCC(C#CC(O)(c2ccccc2)c2ccccc2)C1 (stereo not given),78*,48,2,i,0,0.35
CCCOc1c(OC)cccc1C1CC(=O)Nc2cc3c(cc21)OCCO3 (stereo not given),3,10,51*,i,·,0.48
O=C(CSc1nnc(CNc2ccc(F)cc2)o1)c1ccccc1,-3,18,4,i,0,-1.5
CCCNC(=O)CN(C)S(=O)(=O)c1ccc(F)cc1,64*,24,2,i,-2,0.7
O=C1CC(c2ccccc2)CC(O)=C1C=NCCCN1CCOCC1 (stereo not given),-3,-11,1,i,53*,0.77
COc1cc2[nH]c(=O)n(CCC(=O)N3CCN(c4cccc(C)c4C)CC3)c(=O)c2cc1OC,13,93*,9,i,2,0.22
O=c1cc(Nc2ccc3c(c2)OCO3)[nH]c(=O)n1-c1ccc(Br)cc1,99*,77*,7,i,-2,0.71
Cc1ccc(/C=N/Nc2ccc(Cl)nn2)cc1,·,78*,·,·,0,0.38
CCCCOc1ccc(CNC(=S)N/N=C/c2ccc(OC)c(OC)c2)cc1,30,88*,3,i,-2,-1.1
COc1cccc(-c2nc(CSCC(=O)N3CCc4ccccc43)c(C)o2)c1,-1,27,2,i,-2,0.092
COc1ccc2c(c1)C(C)=CC(C)(C)N2S(=O)(=O)c1ccc(C)cc1,98*,-14,9,i,63*,-0.75
O=C(NCc1ccccn1)C(=O)NCC(c1ccco1)N1CCN(c2ccc(F)cc2)CC1 (stereo not given),-7,6,2,i,1,-1.6
COc1ccc(C2(O)CCN(C(=O)Cc3cccnc3)CC2)cc1,-6,-19,2,i,-6,0.63
O=C(CSc1nnc(-c2ccccc2)o1)Nc1ccccc1F,1,11,3,i,·,2.1
CCc1nc(NCc2ccc3c(c2)OCO3)c2oc3ccccc3c2n1,72*,0,3,i,1,-0.27
CC(C)CC(c1nnnn1CC1CCCO1)N1CCN(c2nc3ccccc3s2)CC1 (stereo not given),91*,19,3,i,-1,-1.2
CC(=O)Nc1ccc(S(=O)(=O)NCC(=O)OCC(=O)NC23CC4CC(CC(C4)C2)C3)cc1,51*,12,1,i,-1,-0.4
O=C(O/N=C\c1ccc(N2CCCCC2)c([N+](=O)[O-])c1)c1ccc(Cl)cc1Cl,1,14,3,i,8,0.011
O=C(NCCC1=CCCCC1)c1ccc(CN2CCOCC2)cc1,81*,9,4,i,1,0.87
O=C(CCCn1c(=O)[nH]c2ccccc2c1=O)N1CCN(c2ccccn2)CC1,-3,-6,3,i,1,2.2
Clc1ccc(-c2nc(NCCCN3CCOCC3)c3ccccc3n2)cc1,·,-12,·,·,0,0.91
N=c1sccn1CC(=O)Nc1ccc(SC(F)F)cc1,24,-29,3,+,-1,1.6
CC(C)c1onc(C(=O)NC(C)c2ccccc2)c1[N+](=O)[O-] (stereo not given),2,19,3,i,-1,2.5
COc1ccc2c(Cl)c(C(=O)NN)sc2c1,-4,-12,3,i,0,0.83
c1ccc(C2=NNC(=NC3CC3)SC2)cc1,-5,23,2,i,-4,-0.33
SMILES,Lmaj promast,CHOP inhibitor,MT stabilize HCS,Autophagy mod,b-catenin transl,Dynein transport
CCOC(=O)c1cc(C)n(CCCN2CCOCC2)c1C,90*,-9,1,i,0,3.8
Cc1nccn1CC(=O)N/N=C/c1ccccc1O,·,27,·,·,-2,1.2
COc1ccc(C(=O)Nc2c(C)ccc3nsnc23)cc1[N+](=O)[O-],83*,5,4,i,-5,0.12
COC(=O)CNC(=O)Cc1c(F)cccc1Cl,-2,8,2,i,·,-0.36
FC(F)(F)Oc1ccc(NC(=S)Nc2ccccc2N2CCOCC2)cc1,·,-3,·,·,-5,0.27
CCN(CCCNC(=O)CCn1c(=O)[nH]c2ccccc2c1=O)c1cccc(C)c1,16,3,6,i,-2,-0.053
Cc1cc(-c2nc(C)c(C(=O)NN)s2)no1,·,-15,·,·,9,0.3
Cc1ccc(N(CC(=O)NCc2ccc(F)cc2)S(=O)(=O)c2cccs2)cc1,91*,37,1,i,-3,-0.35
C=CCN=C1NN=C(c2cc(C)n(CCOC)c2C)CS1,2,80*,2,i,-2,0.38
O=C(N/N=C/c1ccc([N+](=O)[O-])s1)c1ccncc1,100*,-28,10,i,2,-0.97
C[n+]1cc(-c2ccccc2)n2c1CCCCC2,-4,10,2,i,3,-0.57
COc1ccc(-c2cc(C(=O)Nc3c(C)nn(Cc4ccccc4)c3C)no2)cc1,-11,76*,3,i,3,-0.42
COCCN(C(=O)C(C)C)c1nnc(-c2ccc(C)cc2)s1,4,-15,2,i,1,-0.088
O=S(Cc1cc(Oc2ccccc2)nc(-c2ccccc2)n1)c1ccccc1 (stereo not given),12,41,2,i,0,-0.1
Cc1cc(C)c(S(=O)(=O)c2ccccc2C)c(Cl)n1,101*,30,2,i,·,0.37
CSc1cccc(CN2CCCC(CO)(Cc3cccc(Cl)c3)C2)c1 (stereo not given),1,95*,2,i,0,-1.4
Nc1nc(SCC(=O)NCc2ccccc2)[nH]c(=O)c1NC(=O)c1ccccc1F,-10,3,3,i,-2,-0.37
O=C(CCn1nc(-c2ccccc2)c2ccccc2c1=O)NN1CCOCC1,-2,-5,2,i,-6,0.39
